# Experimental data published in ChEMBL document CHEMBL1148329, “Synthesis and structure-activity studies on N-[5-(1H-imidazol-4-yl)-5,6,7,8-tetrahydro-1-naphthalenyl]methanesulfonamide, an imidazole-containing alpha(1A)-adrenoceptor agonist” (J Med Chem, 2004).
# The source made the active and inactive calls. No cut-off for these calls is given here.
# How the values were obtained:
# [1] = target: Alpha-1A adrenergic receptor (Oryctolagus cuniculus) (UniProt O02824); experiment: Functional agonism of the compounds to constrict tissue containing the alpha-1A adrenergic receptor in rabbit urethra; Inactive
# [2] = target: Alpha adrenergic receptor 1A and 1B (Rattus norvegicus) (UniProt P15823+P43140); experiment: Selectivity is ratio of pKi (binding affinity) of alpha-1B receptor to that of alpha-1A receptor.; type: protein assay
# [3] = target: T1, Alpha-1A adrenergic receptor (Bos taurus, UniProt P18130); experiment: In vitro binding affinity towards alpha-1A adrenergic receptor of bovine clone in radioligand binding assay
# T1 sequence (P18130 whole entry): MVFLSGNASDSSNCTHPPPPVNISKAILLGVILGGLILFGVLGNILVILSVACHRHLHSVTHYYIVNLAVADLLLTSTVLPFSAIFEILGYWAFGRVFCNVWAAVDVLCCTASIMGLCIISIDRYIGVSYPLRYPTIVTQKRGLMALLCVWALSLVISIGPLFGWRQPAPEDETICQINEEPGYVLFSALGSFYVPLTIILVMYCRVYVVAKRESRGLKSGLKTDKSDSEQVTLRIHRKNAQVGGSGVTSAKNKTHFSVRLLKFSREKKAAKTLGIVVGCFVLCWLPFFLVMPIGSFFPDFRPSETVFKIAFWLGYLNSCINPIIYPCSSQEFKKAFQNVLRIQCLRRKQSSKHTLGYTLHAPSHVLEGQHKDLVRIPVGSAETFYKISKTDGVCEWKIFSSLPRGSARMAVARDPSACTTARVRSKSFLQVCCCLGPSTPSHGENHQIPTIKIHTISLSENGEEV
# [4] = target: T2, Alpha-1D adrenergic receptor (Rattus norvegicus, UniProt P23944); experiment: In vitro binding affinity towards alpha-1D adrenergic receptor of rat clone in radioligand binding assay
# T2 sequence (P23944 whole entry): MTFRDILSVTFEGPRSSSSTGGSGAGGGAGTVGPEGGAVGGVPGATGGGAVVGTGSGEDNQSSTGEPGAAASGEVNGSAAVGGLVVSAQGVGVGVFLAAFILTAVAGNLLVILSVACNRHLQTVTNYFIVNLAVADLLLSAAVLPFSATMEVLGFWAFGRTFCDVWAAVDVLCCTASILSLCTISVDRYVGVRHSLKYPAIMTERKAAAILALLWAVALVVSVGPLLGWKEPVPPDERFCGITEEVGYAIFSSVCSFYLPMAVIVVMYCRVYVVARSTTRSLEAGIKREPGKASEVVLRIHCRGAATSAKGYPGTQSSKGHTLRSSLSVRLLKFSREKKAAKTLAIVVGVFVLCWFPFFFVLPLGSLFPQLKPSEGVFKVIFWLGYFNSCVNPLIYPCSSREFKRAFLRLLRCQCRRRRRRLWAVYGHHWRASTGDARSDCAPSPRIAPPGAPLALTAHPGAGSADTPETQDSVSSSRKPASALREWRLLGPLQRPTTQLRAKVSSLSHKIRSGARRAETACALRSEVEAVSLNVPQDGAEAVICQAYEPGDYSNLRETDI
# Procedure, shortened: (§1)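 Radioligand binding at α1 subtypes: α1A from rat submaxillary gland, α1B hamster clone, α1D rat clone. Run essentially per an earlier method.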
# [5] = target: Alpha adrenergic receptor 1A and 1D (Rattus norvegicus) (UniProt P23944+P43140); experiment: Selectivity is ratio of pKi (binding affinity) of Alpha-1D to that of alpha1A; type: protein assay
# [6] = target: T3, Alpha-1B adrenergic receptor (Mesocricetus auratus, UniProt P18841); experiment: In vitro binding affinity towards alpha-1B adrenergic receptor of hamster clone in radioligand binding assay; type: single protein
# T3 sequence (P18841 whole entry): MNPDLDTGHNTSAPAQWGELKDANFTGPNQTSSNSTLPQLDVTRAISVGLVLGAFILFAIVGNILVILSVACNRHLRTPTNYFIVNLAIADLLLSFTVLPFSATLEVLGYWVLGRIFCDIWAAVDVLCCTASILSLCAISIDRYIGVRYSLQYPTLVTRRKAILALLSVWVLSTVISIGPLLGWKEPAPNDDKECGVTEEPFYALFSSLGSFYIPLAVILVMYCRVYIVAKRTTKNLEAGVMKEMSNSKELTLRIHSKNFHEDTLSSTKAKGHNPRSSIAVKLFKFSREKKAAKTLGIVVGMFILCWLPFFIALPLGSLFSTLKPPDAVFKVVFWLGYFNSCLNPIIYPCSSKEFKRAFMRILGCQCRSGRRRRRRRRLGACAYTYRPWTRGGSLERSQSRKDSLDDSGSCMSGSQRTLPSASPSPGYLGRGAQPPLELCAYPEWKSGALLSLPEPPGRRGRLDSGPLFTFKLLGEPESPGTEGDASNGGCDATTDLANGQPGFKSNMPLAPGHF
# Procedure, shortened: as §1
# Canis familiaris [7] = experiment: Uroselectivity was determined by measuring effective dose required for 5 mmHg increase of intraurethral pressure (IUP) in vivo in dog; IA = Inactive; type: functional, organism-based; details: Canis lupus familiaris
# Procedure, shortened: (§2)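 Dog model recording intraurethral pressure (IUP) and mean arterial pressure (MAP) simultaneously. Increasing iv doses given, maximal effect of each dose taken. Doses giving a 5 mmHg rise in IUP (ED Δ5) or 20 mmHg rise in MAP (ED Δ20) were calculated, in nmol/kg ± SEM, n ≥ 4 (2 or 3 where footnoted).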
# Canis familiaris [8] = experiment: Uroselectivity was determined by measuring effective dose required for 20 mmHg increase of mean arterial pressure (MAP) in vivo in dog; IA = Inactive; type: functional, organism-based; details: Canis lupus familiaris; Artery
# Procedure, shortened: as §2
# [9] = target: T4, Alpha-1A adrenergic receptor (Oryctolagus cuniculus) (UniProt O02824); experiment: Efficacy relative to phenylephrine (PE) to constrict tissue containing the alpha-1A adrenergic receptor in rabbit urethra; type: functional, tissue-based
# T4 sequence (whole entry): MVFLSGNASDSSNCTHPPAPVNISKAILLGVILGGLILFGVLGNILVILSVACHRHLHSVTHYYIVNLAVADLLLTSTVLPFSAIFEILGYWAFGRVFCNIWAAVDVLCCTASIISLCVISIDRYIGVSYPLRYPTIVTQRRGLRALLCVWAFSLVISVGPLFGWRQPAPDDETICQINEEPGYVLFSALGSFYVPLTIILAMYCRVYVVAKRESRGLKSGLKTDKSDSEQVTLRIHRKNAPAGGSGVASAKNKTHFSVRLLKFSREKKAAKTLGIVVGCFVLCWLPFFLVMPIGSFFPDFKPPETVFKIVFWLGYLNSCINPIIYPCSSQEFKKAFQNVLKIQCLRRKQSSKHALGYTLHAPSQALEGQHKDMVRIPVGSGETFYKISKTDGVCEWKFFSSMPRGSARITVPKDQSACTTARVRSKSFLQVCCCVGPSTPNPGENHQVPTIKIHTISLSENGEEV
# Procedure, shortened: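 α1-agonist dose–response curves in isolated tissue: rabbit urethra (α1A), rat spleen (α1B), rat aorta (α1D). Agonist potency and efficacy read from the concentration–response curves.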
# Chain of Alpha adrenergic receptor 1A and 1B (Rattus norvegicus) (P15823 whole entry, looked up): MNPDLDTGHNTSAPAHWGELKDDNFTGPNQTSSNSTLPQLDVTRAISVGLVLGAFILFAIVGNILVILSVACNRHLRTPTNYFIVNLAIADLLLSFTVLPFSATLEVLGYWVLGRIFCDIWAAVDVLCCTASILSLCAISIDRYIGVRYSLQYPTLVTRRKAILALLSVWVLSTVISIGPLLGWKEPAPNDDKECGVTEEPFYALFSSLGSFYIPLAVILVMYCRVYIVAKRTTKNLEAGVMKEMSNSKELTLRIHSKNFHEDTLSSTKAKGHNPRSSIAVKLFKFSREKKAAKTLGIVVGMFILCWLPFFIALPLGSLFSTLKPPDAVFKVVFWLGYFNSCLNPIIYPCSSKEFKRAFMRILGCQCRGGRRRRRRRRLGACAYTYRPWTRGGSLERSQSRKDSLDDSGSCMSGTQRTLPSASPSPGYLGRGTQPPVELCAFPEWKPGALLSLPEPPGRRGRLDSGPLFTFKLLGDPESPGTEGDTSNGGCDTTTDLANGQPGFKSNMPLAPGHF
# Chain of Alpha adrenergic receptor 1A and 1B (Rattus norvegicus) (P43140 whole entry, looked up): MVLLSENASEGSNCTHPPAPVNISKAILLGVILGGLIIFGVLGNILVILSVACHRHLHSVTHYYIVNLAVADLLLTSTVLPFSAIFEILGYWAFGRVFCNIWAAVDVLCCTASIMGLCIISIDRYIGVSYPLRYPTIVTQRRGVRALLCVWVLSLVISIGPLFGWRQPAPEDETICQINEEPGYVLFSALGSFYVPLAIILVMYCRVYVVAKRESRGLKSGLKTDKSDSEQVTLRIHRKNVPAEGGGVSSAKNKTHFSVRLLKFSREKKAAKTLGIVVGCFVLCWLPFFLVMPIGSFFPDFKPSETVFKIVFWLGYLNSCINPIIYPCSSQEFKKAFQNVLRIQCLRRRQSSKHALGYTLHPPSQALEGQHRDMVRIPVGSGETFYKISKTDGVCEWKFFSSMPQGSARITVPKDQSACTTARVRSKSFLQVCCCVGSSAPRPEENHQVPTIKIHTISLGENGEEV
pD2 [1],Selectivity [2],Ki [3] [nM],Ki [4] [nM],Selectivity [5],Ki [6] [nM],Efficacy [9] [%],SMILES,ED delta5 (Canis familiaris [7]),ED delta20 (Canis familiaris [8])
inactive,1,692,100,0.4,214,,O=S(=O)(Nc1cccc2c1CCCC2c1c[nH]cn1)c1ccc2ccccc2c1 (stereo unspecified),,
,,,,,,,CS(=O)(=O)Nc1cccc2c1CCC=C2c1c[nH]cn1,inactive,inactive
,,,,,,40,Cn1cnc(C2CCCc3c(NS(C)(=O)=O)cccc32)c1 (stereo unspecified),inactive,inactive
